Measured values from article PMC5473019 (Journal of the American Chemical Society, 2017).
*1 amine or outer side, *2 acyl side, *3 side chain or, on linkers, in order; H or OH if unused. Where a SMILES comes first, the peptide text is derived from it. Bridges are numbered along the chain shown (N, C = ends). [ ]: non-standard residue; d: D form. The star is where a group is joined. oXylylene = c1ccc(C[*:2])c(C[*:1])c1; Pent4ynoyl = C#CCCC(=O)*

Key:
[1] = tested on: HeLa-Htt103Q cells; assay: Htt103Q aggregate assay, cellular model of Huntington's disease; type: cell-based; details: HeLa cells expressing CFP-htt103Q, 20 μM peptide, aggregates <1 μm
In short: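 HeLa cells expressing CFP-Htt103Q were treated with peptide, then fixed in 2% PFA in PBS. An observer blinded to condition counted CFP-positive aggregates <1 μm by fluorescence microscopy. Scores were the percentage of cells carrying small aggregates and the number of small aggregates per cell.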

[2] = tested on: HeLa cells stably expressing GFP-LC3; assay: GFP-LC3 puncta assay of autophagic flux, with and without bafilomycin A1; type: cell-based
In short: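 HeLa cells stably expressing GFP-LC3 were given peptide for 2 h in serum-free Opti-MEM acidified with 0.15% (v/v) 6 N HCl, with or without bafilomycin A1. Cells were fixed in 2% PFA in PBS and GFP-LC3 puncta per cell were counted by fluorescence microscopy, with ≥100 cells per sample. Triplicate samples, mean ± SEM, t test versus DMSO; ≥3 independent experiments.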

[3] = Solubility as observed by the authors; type: physicochemical

Row | solubility compared with DD5-o ([3]; medium not stated, N-terminal tag attached to DD5-o) | Compound | number of small htt103Q aggregates observed per cell [1] | percentage of cells that have small htt103Q aggregates [1] | extent of autophagy induction relative to Tat-Beclin 1 (GFP-LC3 puncta) ([2]; 10 μM peptide, 2 h) | change in GFP-LC3 puncta upon cotreatment with Baf A1 ([2]; peptide 2 h plus bafilomycin A1) | solubility in water ([3]; judged for 2D-NMR experiments)
1 | – | C#CCCC(=O)N[C@H](C(=O)N[C@@H]1CSCc2ccccc2CSC[C@H](C(=O)N[C@@H](Cc2ccccc2)C(=O)N[C@@H](Cc2c[nH]cn2)C(=O)N[C@H](C(=O)N[C@@H](Cc2c[nH]c3ccccc23)C(=O)N[C@@H](Cc2c[nH]cn2)C(N)=O)[C@@H](C)CC)NC(=O)[C@H](C)NC(=O)[C@H](CC(N)=O)NC1=O)C(C)C [DD5-o] (Pent4ynoyl-V[dC]NA[dC]FHIWH-NH2; linker 2-5 via oXylylene) | significant decrease | significant decrease | slightly less activity than Tat-Beclin 1 | further increase in GFP-LC3 puncta | not soluble enough in water for 2D-NMR experiments
2 | equally soluble as DD5-o | (HT)-VcNAcFHIWH (sidechain bridge or staple) [HT-DD5-o] | – | – | – | – | –
